Shown are actives, neighbours in structure and some others; about 2.8% of the full set was active somewhere.
PAFAH1B3 inh – PAFAH1B3 enzyme inhibitors, primary screen, biochemical, fluorescence polarization, human; recombinant PAFAH1B3, FP-rhodamine probe; AID 492972, 2010; inhibition, % at 3.39 µM; 340,000 tested, 0.28% active;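 active means inhibition above the screen-wide average of all tested compounds plus 3 SD, cut at about 25% in these data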;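 further: 0% = enzyme with DMSO only and 100% = wells lacking PAFAH1B3 protein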
HTRA1 inhibitor – HTRA1 serine protease inhibitors, primary screen, biochemical, fluorescence polarization, HTS. Q92743. AID 504803, 2011. inhibition, % at 5.96 µM. recombinant HTRA1, FP-rhodamine activity-based probe. 340,000 tested, 0.5% active; in the data active means inhibition above about 36%;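 further: 0% = enzyme with DMSO and 100% = wells lacking enzyme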
PAFAH2 inh – PAFAH2 enzyme inhibitors, primary screen, biochemical, fluorescence polarization, human | Platelet-activating factor acetylhydrolase 2, cytoplasmic (Homo sapiens), Q99487 | recombinant PAFAH2, FP-rhodamine activity probe | inhibition, % at 3.39 µM | 340,000 tested, 0.99% active | AID 492956, 2010;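 active means inhibition above the mean over all tested compounds plus 3 SD, cut at about 30% in these data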;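 further: inhibitors block probe labeling of enzyme so polarization drops; 0% = enzyme with DMSO and 100% = wells lacking PAFAH2 protein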
mABHD4 FP – ABHD4 inhibitors, primary screen, biochemical, fluorescence polarization, mouse | inhibition, % at 8.92 µM | AID 720543, 2013 | purified mABHD4, FP-Rh probe fluorescence polarization | 370,000 tested, 0.54% active | (Lyso)-N-acylphosphatidylethanolamine lipase (Mus musculus), Q8VD66;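 active means inhibition exceeding the mean over every tested compound plus 3 SD, cut at about 30% in these data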;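 further: 0% = plate median of compound wells and 100% = S159A mutant with DMSO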
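Assay system: mouse ABHD4 enzyme, wild type / Also added: fluorescent activity-based probe FP-Rh / Doses: single nominal dose of 8.92 µM, 0.89% DMSO final / Timing: 45 min compound pre-incubation plus 60 min probe step, 25 °C / Signal: FP readout, ex 525 nm / em 598 nm / Control set: S159A mutant/DMSO as 100%, compound-well median as 0%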
pPAFAH FP inh – pPAFAH enzyme inhibitors, primary screen, biochemical, fluorescence polarization, human | inhibition, % at 3.39 µM | Platelet-activating factor acetylhydrolase (Homo sapiens), Q13093 | 330,000 tested, 1.5% active | AID 463082, 2010 | recombinant pPAFAH, FP-rhodamine probe fluorescence polarization;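 active means inhibition above the mean inhibition across the screen plus 3 SD, cut at about 25% in these data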;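 further: inhibitors block binding of the rhodamine activity-based probe so polarization drops; 0% = enzyme with DMSO and 100% = wells lacking pPAFAH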
Target sequence (Q13093 whole entry, looked up): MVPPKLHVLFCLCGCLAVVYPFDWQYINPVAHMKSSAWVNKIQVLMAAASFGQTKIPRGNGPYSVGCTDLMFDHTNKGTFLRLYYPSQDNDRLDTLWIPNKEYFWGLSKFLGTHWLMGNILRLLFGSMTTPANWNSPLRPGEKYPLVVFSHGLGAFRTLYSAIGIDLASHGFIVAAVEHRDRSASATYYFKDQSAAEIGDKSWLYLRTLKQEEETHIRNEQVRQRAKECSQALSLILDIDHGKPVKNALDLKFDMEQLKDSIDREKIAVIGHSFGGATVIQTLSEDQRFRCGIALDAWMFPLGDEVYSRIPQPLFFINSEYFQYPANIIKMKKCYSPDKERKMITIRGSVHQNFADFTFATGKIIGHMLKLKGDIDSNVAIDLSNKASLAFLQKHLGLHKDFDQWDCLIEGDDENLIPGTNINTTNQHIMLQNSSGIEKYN
PAFAH1B2 inh – PAFAH1B2 enzyme inhibitors, primary screen, biochemical, fluorescence polarization, human. recombinant PAFAH1B2, FP-rhodamine activity probe. inhibition, % at 3.39 µM. 340,000 tested, 1.2% active. Platelet-activating factor acetylhydrolase IB subunit alpha2 (Homo sapiens), P68402. AID 492953, 2010;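 active means inhibition above the mean of all tested compounds plus 3 SD, cut at about 24% in these data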;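 further: 0% = enzyme with DMSO and 100% = wells lacking PAFAH1B2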
pPAFAH confirm – pPAFAH (PLA2G7) enzyme inhibitors, confirmation, biochemical, fluorescence polarization, human. shares compounds with pPAFAH FP inh. recombinant pPAFAH, FP-Rh probe fluorescence polarization. inhibition, % at 3.39 µM. 2,300 tested, 72% active. AID 463230, 2010;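 active means mean inhibition of the triplicate above the hit cutoff set for the earlier primary screen, cut at about 25% in these data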;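 further: 0% = enzyme with DMSO and 100% = wells lacking pPAFAH enzyme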
* = called active by the depositor.

Results for COc1cc([N+](=O)[O-])cc(/C=N/NC(=O)c2cc(-c3ccccc3)nc3ccccc23)c1O ?
PAFAH1B3 inh: -1; HTRA1 inhibitor: 10; PAFAH2 inh: 4; mABHD4 FP: 9; pPAFAH FP inh: 36*; PAFAH1B2 inh: -8; pPAFAH confirm: 35*

Results for O=C(CCCN1C(=O)/C(=C/c2ccco2)SC1=S)Nc1cccc(C(=O)O)c1 ?
PAFAH1B3 inh: 5; HTRA1 inhibitor: 14; PAFAH2 inh: 11; mABHD4 FP: 29; pPAFAH FP inh: 50*; PAFAH1B2 inh: 7; pPAFAH confirm: 5

How did C=CCn1c(COc2ccccc2)nnc1SCC(=O)Nc1ccc(Oc2ccccc2)cc1 do in these assays?
mABHD4 FP: -13

Results for COc1cc(/C=C2\CCCc3c2nc2ccccc2c3C(=O)O)cc(OC)c1O ?
PAFAH1B3 inh: 5; HTRA1 inhibitor: 10; PAFAH2 inh: 10; mABHD4 FP: 15; pPAFAH FP inh: 9; PAFAH1B2 inh: -1

How did COCc1nnc(NC(=O)CCCOc2ccccc2OC)s1 do in these assays?
PAFAH1B3 inh: -13; HTRA1 inhibitor: 4; PAFAH2 inh: 0; mABHD4 FP: 1; pPAFAH FP inh: 3; PAFAH1B2 inh: 8

Results for S=c1[nH]nc(C2COc3ccccc3O2)o1 (configuration not stated) ?
PAFAH1B3 inh: -6; HTRA1 inhibitor: 0; PAFAH2 inh: -4; mABHD4 FP: 4; pPAFAH FP inh: 44*; PAFAH1B2 inh: 3; pPAFAH confirm: 5

How did O=C(CSc1c(F)c(F)cc(F)c1F)Nc1ccc(C2SCCS2)cc1 do in these assays?
PAFAH1B3 inh: 8; HTRA1 inhibitor: -6; PAFAH2 inh: 7; mABHD4 FP: 1; pPAFAH FP inh: 90*; PAFAH1B2 inh: -3; pPAFAH confirm: 4

What do the screens show for `Cc1cccc(NS(=O)(=O)c2ccc(C)c(C(=O)OCC(=O)Nc3cc(C)on3)c2)c1`?
PAFAH1B3 inh: 5; HTRA1 inhibitor: -71; PAFAH2 inh: -6; mABHD4 FP: -8; pPAFAH FP inh: 68*; PAFAH1B2 inh: 4; pPAFAH confirm: 62*

How did CCn1c(=O)c2cc(C(=O)N3CCN(C)CC3)sc2c2ccccc21 do in these assays?
PAFAH1B3 inh: 2; HTRA1 inhibitor: -1; PAFAH2 inh: 7; mABHD4 FP: 1; pPAFAH FP inh: 0; PAFAH1B2 inh: 4

What do the screens show for `O=C(NCCc1ccccc1)OCc1cn(Cc2ccc(F)cc2)nn1`?
mABHD4 FP: 2

What do the screens show for `CN1c2ccccc2C(C)(C)C12C=Nc1c(ccc3ccccc13)O2` (configuration not stated)?
PAFAH1B3 inh: 13; HTRA1 inhibitor: 20; PAFAH2 inh: 0; mABHD4 FP: 6; pPAFAH FP inh: 7; PAFAH1B2 inh: 0

How did O=C(NCc1ccc(F)cc1)c1c2c(nc3ccccc13)CCC2 do in these assays?
PAFAH1B3 inh: 2; HTRA1 inhibitor: 3; PAFAH2 inh: 5; mABHD4 FP: 14; pPAFAH FP inh: 36*; PAFAH1B2 inh: 5; pPAFAH confirm: 25*

Results for O=C(c1ncn(Cc2ccccc2)c1C(=O)N1CCN(c2ccccc2)CC1)N1CCN(c2ccccc2)CC1 ?
PAFAH1B3 inh: 4; HTRA1 inhibitor: -9; PAFAH2 inh: 6; mABHD4 FP: 7; pPAFAH FP inh: -6; PAFAH1B2 inh: 5

How did C[C@H]1[C@H](NCc2cccnc2)CC[C@@]23CCCN2C(=O)CCC[C@@H]13 do in these assays?
mABHD4 FP: 1

Results for NC(=S)NN=Cc1ccc(-c2ccc(S(=O)(=O)Nc3ncccn3)cc2)o1 ?
PAFAH1B3 inh: 31*; HTRA1 inhibitor: 7; PAFAH2 inh: 34*; mABHD4 FP: 19; pPAFAH FP inh: 40*; PAFAH1B2 inh: 10; pPAFAH confirm: 19

Results for O=[N+]([O-])c1cc(C=NN2CCN(Cc3ccccc3Cl)CC2)ccc1Cl ?
mABHD4 FP: -11

What do the screens show for `CN(CCO)C1CN(Cc2cn(Cc3ccccc3C(F)(F)F)nn2)S(=O)(=O)C1` (configuration not stated)?
mABHD4 FP: -7

How did CN1C(C(=O)NCc2ccco2)=CC(c2ccc(F)cc2)=NS1(=O)=O do in these assays?
PAFAH1B3 inh: -7; HTRA1 inhibitor: -8; PAFAH2 inh: 3; mABHD4 FP: -9; pPAFAH FP inh: 67*; PAFAH1B2 inh: -7; pPAFAH confirm: 10
